Series [1] can be described thus: Permeability of the compound in 0.025 M phosphate buffer at pH 7.4 assessed drug flux level after 5 hrs by PAMPA. In kind it is ADME. The following applies: pH 7.4, 5 h. In a few lines:
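PAMPA: donor at 0.5 mM in pH 7.4 0.025 M phosphate buffer, diluted from 1 mM DMSO stock. Filters are coated with 1% phosphatidylcholine in dodecane, and the acceptor is 50% DMSO in phosphate buffer. Incubated 5 h at room temperature with gentle shaking. Donor and acceptor are analyzed by HPLC-UV to calculate Papp. Three plates were run on different days.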

Series [2] can be described thus: Apparent permeability from apical to basolateral side in human Caco2 cells at 10 uM after 2 hrs by LC-MS/MS analysis. The format is ADME, cell-based. The following applies: Caco-2. The essentials:
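Caco-2 cells differentiated three weeks in 96-well format, monolayer integrity checked by Lucifer yellow transport. Compound at 10 µM for 2 h; apical buffer HBSS/10 mM HEPES/glucose pH 6.5 with 100 µM Lucifer yellow, basolateral buffer pH 7.4. Papp = (dQ/dt)/C0A; efflux ratio Papp(B→A)/Papp(A→B).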
(In general: Caco-2 cells form a polarised layer with tight junctions and transporters.)

The nature of series [3]: Intrinsic clearance in human liver microsomes at 5 uM after 60 mins in presence of NADPH by LC-MS/MS analysis. The format is ADME, Microsome. The following applies: read-out: CLH. In a few lines:
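Compound at 5 µM with 1 mg/mL human or mouse liver microsomes plus an NADPH-regenerating system, in 100 mM potassium phosphate at 37°C. Reactions were stopped with acetonitrile at sampling times. Percent remaining versus time 0 was measured by HPLC, in duplicate.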
(In general: Liver microsomes are vesicles of endoplasmic reticulum, rich in cytochrome P450 enzymes.)

The nature of series [4]: Stability in mouse plasma assessed as parent compound remaining. The format is ADME, cell-free.
Series [5] can be described thus: Toxicity in mouse assessed as drug tolerability at 300 mg/kg, po. The following applies: in vivo. The format is organism-based.
Series [6] can be described thus: AUC (0 to infinity) in mouse at 1 to 2 mg/kg, iv by LC/MS/MS analysis. The following applies: in vivo. The format is ADME, organism-based. In a few lines:
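Male ICR mice (27 ± 5 g, n = 3) dosed iv via tail vein at 2 or 1 mg/kg in 30% PEG400/5% ethanol in water. Jugular blood (0.3 mL, heparin) sampled at set times over 24 h or more; plasma separated, acetonitrile-precipitated, drug quantified by LC/MS/MS; parameters from noncompartmental-type software estimation.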

A short description of series [7]: Protein binding in mouse plasma. In kind it is ADME, cell-free. The following applies: read-out: PPB (converted).
Series [8] can be described thus: Stability in human plasma assessed as parent compound remaining. In kind it is ADME, cell-free.
A short description of series [9]: Solubility of the compound […] after 24 hrs by UV-based HPLC analysis. The format is physicochemical. The following applies: DMSO. The essentials:
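Solubility in water: DMSO stock aliquots diluted into water, shaken 24 h at room temperature, filtered through 0.45 µm nylon, then quantified by HPLC-UV with a C18 column and 70% ACN. Run in triplicate.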

Series [10] has as its target Inhibitor of nuclear factor kappa-B kinase subunit epsilon (Homo sapiens, UniProt Q14164). Briefly: Binding affinity to IKKE in SILAC-labeled human MDA-MB-231 cells lysate by mass spectrometry based kinAffinity assay. The format is subcellular. In a few lines: (§1)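 Chemical proteomics: MDA-MB-231 lysate bound to matrix of immobilized broad kinase inhibitors at several densities (BC50), then competed with increasing free compound (CC50); proteins quantified by mass spectrometry, Kd via Cheng-Prusoff. Two competition formats run in parallel to check equilibrium.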

Series [11] has as its target 5'-AMP-activated protein kinase subunit gamma-2 (Homo sapiens, UniProt Q9UGJ0). Kind of series: Binding affinity to PRKAG2 in SILAC-labeled human MDA-MB-231 cells lysate by mass spectrometry based kinAffinity assay. The format is subcellular. In a few lines: (§2)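 MDA-MB-231 lysate applied to KinAffinity matrix of immobilized broadband kinase inhibitors at graded densities to obtain BC50 per target. Competition then run with increasing free compound to give CC50; Kd derived by Cheng-Prusoff. Two competition experiments in parallel to check equilibrium, one with lysate pre-incubated with compound before adding matrix. Quantitation by mass spectrometry.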

The target in a further series is LIM domain kinase 1 (Homo sapiens, UniProt P53667). Briefly: Binding affinity to LIMK1 in SILAC-labeled human MDA-MB-231 cells lysate by mass spectrometry based kinAffinity assay. The format is subcellular. In a few lines:
as §1

Series [12] has as its target Serine/threonine-protein kinase ULK3 (Homo sapiens, UniProt Q6PHR2). Kind of series: Binding affinity to ULK3 in SILAC-labeled human MDA-MB-231 cells lysate by mass spectrometry based kinAffinity assay. The format is subcellular. The essentials: as §2
The target in series [13] is Epidermal growth factor receptor (Homo sapiens, UniProt P00533). Briefly: Binding affinity to EGFR in SILAC-labeled human MDA-MB-231 cells lysate by mass spectrometry based kinAffinity assay. The format is subcellular. In a few lines:
as §1

Series [14] addresses Serine/threonine-protein kinase MARK2 (Homo sapiens, UniProt Q7KZI7). Kind of series: Binding affinity to MARK2 in SILAC-labeled human MDA-MB-231 cells lysate by mass spectrometry based kinAffinity assay. The format is subcellular. The essentials:
as §1

The target in series [15] is TRAF family member-associated NF-kappa-B activator (Homo sapiens, UniProt Q92844). Kind of series: Binding affinity to TANK in SILAC-labeled human MDA-MB-231 cells lysate by mass spectrometry based kinAffinity assay. In kind it is subcellular. In a few lines: as §2
Series [16] concerns the target Serine/threonine-protein kinase 4 (Homo sapiens, UniProt Q13043). Briefly: Binding affinity to MST1 in SILAC-labeled human MDA-MB-231 cells lysate by mass spectrometry based kinAffinity assay. In kind it is subcellular. The essentials: as §2
Series [17] addresses Tyrosine-protein kinase Yes (Homo sapiens, UniProt P07947). Briefly: Binding affinity to YES in SILAC-labeled human MDA-MB-231 cells lysate by mass spectrometry based kinAffinity assay. The format is subcellular. The essentials:
as §2

Series [18] concerns the target Serine/threonine-protein kinase 10 (Homo sapiens, UniProt O94804). Briefly: Binding affinity to LOK in SILAC-labeled human MDA-MB-231 cells lysate by mass spectrometry based kinAffinity assay. The format is subcellular. The essentials: as §1
Series [19] addresses 5'-AMP-activated protein kinase subunit gamma-1 (Homo sapiens, UniProt P54619). Kind of series: Binding affinity to PRKAG1 in SILAC-labeled human MDA-MB-231 cells lysate by mass spectrometry based kinAffinity assay. The format is subcellular. In a few lines: as §2
Series [20] deals with Serine/threonine-protein kinase/endoribonuclease IRE1 (Homo sapiens, UniProt O75460). Kind of series: Binding affinity to IRE1 in SILAC-labeled human MDA-MB-231 cells lysate by mass spectrometry based kinAffinity assay. The format is subcellular. In a few lines:
as §1

A further series deals with Aurora kinase B (Homo sapiens, UniProt Q96GD4). Kind of series: Binding affinity to AURKB in SILAC-labeled human MDA-MB-231 cells lysate by mass spectrometry based kinAffinity assay. In kind it is subcellular. In a few lines:
as §1

The target in series [21] is Tyrosine-protein kinase Lyn (Homo sapiens, UniProt P07948). Kind of series: Binding affinity to LYN in SILAC-labeled human MDA-MB-231 cells lysate by mass spectrometry based kinAffinity assay. The format is subcellular. In a few lines: as §1
The target in series [22] is Mitogen-activated protein kinase kinase kinase 2 (Homo sapiens, UniProt Q9Y2U5). Briefly: Binding affinity to MAP3K2 in SILAC-labeled human MDA-MB-231 cells lysate by mass spectrometry based kinAffinity assay. In kind it is subcellular. The essentials: as §1
Series [23] addresses Dual specificity mitogen-activated protein kinase kinase 2 (Homo sapiens, UniProt P36507). Briefly: Binding affinity to MAP2K2 in SILAC-labeled human MDA-MB-231 cells lysate by mass spectrometry based kinAffinity assay. The format is subcellular. In a few lines: as §1
Series [24] has as its target 5'-AMP-activated protein kinase subunit beta-1 (Homo sapiens, UniProt Q9Y478). Kind of series: Binding affinity to PRKAB1 in SILAC-labeled human MDA-MB-231 cells lysate by mass spectrometry based kinAffinity assay. The format is subcellular. The essentials: as §2
The target of series [25] is Serine/threonine-protein kinase SIK2 (Homo sapiens, UniProt Q9H0K1). Briefly: Binding affinity to QIK in SILAC-labeled human MDA-MB-231 cells lysate by mass spectrometry based kinAffinity assay. The format is subcellular. In a few lines:
as §2

Values after ≈ are worked out from the molar mass of the structure shown.

We go through three compounds from ChEMBL document CHEMBL4371006, “Discovery of N-[4-(Quinolin-4-yloxy)phenyl]benzenesulfonamides as Novel AXL Kinase Inhibitors” (J Med Chem, 2018).

LIM domain kinase 1, sequence (P53667 whole entry, the tested form may be a part): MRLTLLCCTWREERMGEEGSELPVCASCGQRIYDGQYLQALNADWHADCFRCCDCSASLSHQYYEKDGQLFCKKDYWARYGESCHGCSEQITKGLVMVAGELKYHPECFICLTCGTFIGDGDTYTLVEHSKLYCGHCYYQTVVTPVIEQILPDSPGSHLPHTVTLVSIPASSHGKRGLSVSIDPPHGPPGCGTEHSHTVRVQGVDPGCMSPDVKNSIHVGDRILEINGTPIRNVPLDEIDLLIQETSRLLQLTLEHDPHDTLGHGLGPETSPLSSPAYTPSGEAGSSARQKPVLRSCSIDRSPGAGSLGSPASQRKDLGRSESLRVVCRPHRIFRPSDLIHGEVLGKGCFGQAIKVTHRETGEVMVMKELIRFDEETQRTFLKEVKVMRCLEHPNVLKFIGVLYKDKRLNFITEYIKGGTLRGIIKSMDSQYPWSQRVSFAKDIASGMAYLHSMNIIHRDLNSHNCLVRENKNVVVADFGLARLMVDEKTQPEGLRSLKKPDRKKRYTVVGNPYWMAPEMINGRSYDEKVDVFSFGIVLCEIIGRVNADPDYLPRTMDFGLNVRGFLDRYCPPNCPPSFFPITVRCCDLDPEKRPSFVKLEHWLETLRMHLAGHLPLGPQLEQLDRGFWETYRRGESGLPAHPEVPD
5'-AMP-activated protein kinase subunit gamma-2, sequence (Q9UGJ0 whole entry): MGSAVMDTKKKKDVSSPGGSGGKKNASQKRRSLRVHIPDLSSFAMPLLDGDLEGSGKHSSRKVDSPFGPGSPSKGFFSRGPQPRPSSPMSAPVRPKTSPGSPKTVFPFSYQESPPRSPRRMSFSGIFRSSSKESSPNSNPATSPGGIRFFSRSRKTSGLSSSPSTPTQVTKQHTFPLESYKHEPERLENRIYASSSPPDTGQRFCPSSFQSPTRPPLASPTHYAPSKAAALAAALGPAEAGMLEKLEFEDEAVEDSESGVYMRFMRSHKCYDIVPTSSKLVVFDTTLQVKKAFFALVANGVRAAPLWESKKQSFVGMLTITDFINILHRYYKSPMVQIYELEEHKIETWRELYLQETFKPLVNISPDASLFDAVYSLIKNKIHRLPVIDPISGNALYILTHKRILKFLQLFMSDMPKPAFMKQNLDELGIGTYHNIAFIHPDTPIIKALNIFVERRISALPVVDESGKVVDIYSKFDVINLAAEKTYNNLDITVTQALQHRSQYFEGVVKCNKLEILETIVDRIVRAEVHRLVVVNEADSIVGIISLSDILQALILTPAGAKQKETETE
Serine/threonine-protein kinase/endoribonuclease IRE1, sequence (O75460 whole entry): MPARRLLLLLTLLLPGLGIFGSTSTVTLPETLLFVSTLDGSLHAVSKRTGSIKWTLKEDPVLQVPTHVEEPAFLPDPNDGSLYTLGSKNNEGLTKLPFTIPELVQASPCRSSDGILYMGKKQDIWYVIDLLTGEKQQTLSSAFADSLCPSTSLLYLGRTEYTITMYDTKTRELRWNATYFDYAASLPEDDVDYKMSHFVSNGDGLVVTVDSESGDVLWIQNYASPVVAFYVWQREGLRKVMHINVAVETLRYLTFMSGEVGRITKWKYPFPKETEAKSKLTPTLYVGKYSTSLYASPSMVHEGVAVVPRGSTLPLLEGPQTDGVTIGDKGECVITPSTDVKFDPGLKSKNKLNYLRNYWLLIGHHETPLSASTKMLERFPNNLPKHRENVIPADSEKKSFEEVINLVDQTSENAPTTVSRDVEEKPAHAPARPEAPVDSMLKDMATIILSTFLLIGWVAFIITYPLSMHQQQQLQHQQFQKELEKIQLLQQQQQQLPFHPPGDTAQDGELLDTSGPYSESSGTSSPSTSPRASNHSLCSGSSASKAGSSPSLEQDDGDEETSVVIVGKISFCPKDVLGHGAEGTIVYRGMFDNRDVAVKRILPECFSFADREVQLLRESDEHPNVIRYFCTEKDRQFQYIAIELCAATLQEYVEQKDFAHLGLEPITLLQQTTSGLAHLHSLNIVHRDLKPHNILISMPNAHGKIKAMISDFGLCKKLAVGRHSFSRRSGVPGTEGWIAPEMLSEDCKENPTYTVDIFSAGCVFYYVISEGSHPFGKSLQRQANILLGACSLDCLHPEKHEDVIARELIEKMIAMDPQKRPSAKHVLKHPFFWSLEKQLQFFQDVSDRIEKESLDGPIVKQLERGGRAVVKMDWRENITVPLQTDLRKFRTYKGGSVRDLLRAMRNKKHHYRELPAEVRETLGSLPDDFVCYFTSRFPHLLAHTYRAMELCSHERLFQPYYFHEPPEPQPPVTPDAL
5'-AMP-activated protein kinase subunit beta-1, sequence (Q9Y478 whole entry): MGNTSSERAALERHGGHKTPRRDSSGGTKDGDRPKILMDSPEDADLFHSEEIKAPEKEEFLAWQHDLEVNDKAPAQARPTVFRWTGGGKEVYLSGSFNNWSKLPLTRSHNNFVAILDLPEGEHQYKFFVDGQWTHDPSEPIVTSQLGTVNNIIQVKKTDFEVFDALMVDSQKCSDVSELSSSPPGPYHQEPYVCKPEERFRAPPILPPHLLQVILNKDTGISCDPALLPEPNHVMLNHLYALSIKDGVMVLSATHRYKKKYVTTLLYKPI
Inhibitor of nuclear factor kappa-B kinase subunit epsilon, sequence (Q14164 whole entry): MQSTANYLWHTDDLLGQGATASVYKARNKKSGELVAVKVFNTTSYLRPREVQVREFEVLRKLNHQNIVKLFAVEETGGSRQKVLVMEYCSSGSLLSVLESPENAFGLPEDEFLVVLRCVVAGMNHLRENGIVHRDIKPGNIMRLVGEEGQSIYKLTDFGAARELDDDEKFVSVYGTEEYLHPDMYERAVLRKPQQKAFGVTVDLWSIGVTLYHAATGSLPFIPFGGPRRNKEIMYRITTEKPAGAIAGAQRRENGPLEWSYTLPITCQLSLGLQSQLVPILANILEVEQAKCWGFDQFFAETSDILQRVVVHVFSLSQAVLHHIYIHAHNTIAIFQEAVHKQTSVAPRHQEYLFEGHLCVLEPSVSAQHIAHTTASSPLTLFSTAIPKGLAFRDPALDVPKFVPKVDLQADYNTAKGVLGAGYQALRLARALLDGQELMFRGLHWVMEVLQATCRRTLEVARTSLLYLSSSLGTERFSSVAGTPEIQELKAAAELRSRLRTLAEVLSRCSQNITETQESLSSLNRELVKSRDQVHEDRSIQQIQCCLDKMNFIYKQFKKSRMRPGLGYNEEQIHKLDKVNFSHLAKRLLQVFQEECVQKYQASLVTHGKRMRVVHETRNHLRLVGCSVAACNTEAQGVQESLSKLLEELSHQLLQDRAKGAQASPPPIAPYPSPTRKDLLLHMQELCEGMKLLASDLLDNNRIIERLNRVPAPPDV
Mitogen-activated protein kinase kinase kinase 2, sequence (Q9Y2U5 whole entry): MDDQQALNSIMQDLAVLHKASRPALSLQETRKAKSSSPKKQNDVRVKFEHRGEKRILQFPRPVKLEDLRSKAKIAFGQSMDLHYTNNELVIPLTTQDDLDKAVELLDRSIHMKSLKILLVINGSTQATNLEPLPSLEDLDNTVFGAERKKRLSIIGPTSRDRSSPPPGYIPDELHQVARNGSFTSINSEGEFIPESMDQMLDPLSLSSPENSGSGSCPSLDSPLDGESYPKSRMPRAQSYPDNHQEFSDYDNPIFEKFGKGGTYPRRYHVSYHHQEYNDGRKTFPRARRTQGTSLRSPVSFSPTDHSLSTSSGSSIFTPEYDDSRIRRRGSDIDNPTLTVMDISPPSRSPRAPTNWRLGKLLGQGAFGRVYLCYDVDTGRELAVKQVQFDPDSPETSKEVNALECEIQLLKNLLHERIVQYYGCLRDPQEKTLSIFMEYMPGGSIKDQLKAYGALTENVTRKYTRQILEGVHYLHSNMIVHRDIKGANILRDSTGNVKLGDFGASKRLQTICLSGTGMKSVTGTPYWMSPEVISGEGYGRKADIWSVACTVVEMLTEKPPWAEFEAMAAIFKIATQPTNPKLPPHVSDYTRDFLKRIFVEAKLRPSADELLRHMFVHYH
Epidermal growth factor receptor, sequence (P00533 whole entry): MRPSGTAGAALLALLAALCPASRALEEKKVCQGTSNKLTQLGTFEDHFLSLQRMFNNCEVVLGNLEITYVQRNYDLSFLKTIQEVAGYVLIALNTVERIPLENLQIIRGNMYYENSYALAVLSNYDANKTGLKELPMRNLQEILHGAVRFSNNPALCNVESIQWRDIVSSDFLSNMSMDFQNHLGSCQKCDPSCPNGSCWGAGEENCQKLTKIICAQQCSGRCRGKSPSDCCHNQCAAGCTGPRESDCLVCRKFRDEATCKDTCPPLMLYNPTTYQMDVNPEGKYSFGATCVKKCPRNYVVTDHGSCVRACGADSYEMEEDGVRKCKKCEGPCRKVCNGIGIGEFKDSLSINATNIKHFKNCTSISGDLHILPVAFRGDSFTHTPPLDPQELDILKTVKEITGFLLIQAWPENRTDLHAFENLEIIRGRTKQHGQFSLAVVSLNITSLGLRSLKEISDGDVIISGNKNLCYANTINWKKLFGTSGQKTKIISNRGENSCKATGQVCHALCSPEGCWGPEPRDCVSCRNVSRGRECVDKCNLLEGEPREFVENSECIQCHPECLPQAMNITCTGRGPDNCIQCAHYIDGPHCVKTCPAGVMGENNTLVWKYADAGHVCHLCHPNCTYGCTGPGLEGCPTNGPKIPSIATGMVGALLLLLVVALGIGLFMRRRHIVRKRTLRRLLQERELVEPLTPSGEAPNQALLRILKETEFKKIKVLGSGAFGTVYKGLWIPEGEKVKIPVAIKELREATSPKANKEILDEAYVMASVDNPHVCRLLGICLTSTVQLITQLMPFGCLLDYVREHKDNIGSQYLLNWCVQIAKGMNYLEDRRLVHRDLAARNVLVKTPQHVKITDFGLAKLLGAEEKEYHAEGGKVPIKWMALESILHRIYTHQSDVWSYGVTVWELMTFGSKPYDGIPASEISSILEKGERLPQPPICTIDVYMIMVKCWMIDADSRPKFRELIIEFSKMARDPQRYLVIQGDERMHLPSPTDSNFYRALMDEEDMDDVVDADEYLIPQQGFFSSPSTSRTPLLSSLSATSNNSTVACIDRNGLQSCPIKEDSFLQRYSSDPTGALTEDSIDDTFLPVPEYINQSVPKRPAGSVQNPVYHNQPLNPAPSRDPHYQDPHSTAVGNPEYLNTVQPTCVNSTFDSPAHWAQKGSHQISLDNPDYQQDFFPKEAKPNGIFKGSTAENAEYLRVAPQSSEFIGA

Turning to `COc1cc2c(Oc3ccc(NS(=O)(=O)c4cc(F)ccc4F)cc3F)ccnc2cc1OCCCN1CCCC(C)C1` (centres undefined), the permeability in [1] came to 46.1%. The Papp A→B (as a rule, how fast a substance crosses the layer from the apical side) at 2 h, 10 µM in [2] is 2.4 ×10⁻⁶ cm/s. In addition, the microsomal CLint at 5 µM in series [3] worked out at 18.3 µL/min/mg. Besides, the Stability in series [4] is recorded as 98.8%; in series [8] it was 99.1%. Besides, the Activity entry in [5] was “Non-Toxic”. In addition, the AUC(0-inf) – broadly, the area under the concentration-time curve extrapolated to infinity – in series [6] was 1400 ng·h/mL. Also, the fraction unbound in series [7] is 0.041. In series [9], the solubility (usually the concentration that dissolves in the medium under given conditions) at 24 h was 18 µM (≈ 11.1 µg/mL).
With `COc1cc2c(Oc3ccc(NS(=O)(=O)c4c(F)cccc4F)cc3F)ccnc2cc1OCCCN1CCN(C)CC1`, the “Kd(free)” value in series [10] was 122 nM; in series [11], 2296 nM; on LIM domain kinase 1 it was 93 nM; in [12], over 2513 nM; in series [13], 16 nM; in series [14], 7086 nM. Further, the “Kd(free)” value in [15] worked out at 1567 nM; in [16], 2080 nM; in [17], 40 nM; in series [18], 3039 nM; in series [19] it was 1871 nM; in series [20], 243 nM. Besides, the “Kd(free)” value came out at 34 nM at Aurora kinase B; 11 nM in series [21]; 5518 nM in series [22]; 8852 nM in series [23]; 2279 nM in series [24]; 3545 nM in [25].
In the case of `COc1cc2c(Oc3ccc(NS(=O)(=O)c4cc(F)ccc4F)cc3F)ccnc2cc1OCCCN1CCN(C)CC1`, the “Kd(free)” value in series [10] is 282 nM; in [11], 1078 nM; on LIM domain kinase 1, 130 nM; in series [12] it was over 2514 nM; in [13], 122 nM; in series [14], 4455 nM. Further, the “Kd(free)” value was 3418 nM in [15]; 2433 nM in series [16]; 178 nM in series [17]; 3780 nM in series [18]; 825 nM in series [19]; 723 nM in series [20]. Further, the “Kd(free)” value is over 69 nM on Aurora kinase B; 29 nM in series [21]; 4396 nM in [22]; 6917 nM in series [23]; 1257 nM in [24]; 4518 nM in series [25]. In series [1], this compound came in with a permeability of 24.3%. Further, the Papp A→B at 2 h, 10 µM in series [2] is 7.4 ×10⁻⁶ cm/s. In addition, the microsomal CLint at 5 µM in series [3] was determined as 60.5 µL/min/mg. In addition, the values for the Stability in series [4] and in series [8] were 108% and 96.3%, respectively. For the same compound, the Activity result in [5] is “Non-Toxic”. The same compound displayed an AUC(0-inf) in series [6] of 2650 ng·h/mL. In addition, in series [7], the fraction unbound is 0.028. For the same compound, the concentration in solution in series [9] (solubility at 24 h) came to 68.8 µM (≈ 42.4 µg/mL).
